Screening results (PubChem)
BB579 growth dn – chemicals that inhibit yeast BB579 growth in restrictive medium (lifespan-shortening candidates); S. cerevisiae BB579 growth, OD615, 48 h; AID 804; inhibition, % at 10 µM; hit rate 0.51% among 140,000;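 active = inhibition above a set limit, 3 SD over the mean compound inhibition, cut at about 44% in these data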
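Material: Saccharomyces cerevisiae DeaD strain BB579, replicative lifespan model yeast; buffer or medium: CSMM-D restrictive synthetic medium containing dextrose (glucose); compound: 10 µM single dose, DMSO 0.25%; timing: 48 h compound exposure at 30 °C after 4 h preincubation; signal: turbidity as optical density at 615 nm; benchmarks: positive control amphotericin B 10 µg/mL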
RAM inhibit – blocks the yeast RAM network; S. cerevisiae dse1pr::URA3 reporter, 5-FOA growth OD615, 2 d; analog-sensitive cbk1-as2 kinase mutant strain; inhibition, % at 50 µM; hit rate 1.8% among 190,000; AID 868;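 active = inhibition above a set limit, 3 SD over mean compound inhibition, cut at about 8.4% in these data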;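 also: 0% = DMSO-only wells with no growth and 100% = 10 µM 1-NA-PP1 full growth; inhibition rescues growth on 5-FOA so higher OD means more RAM inhibition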
sdo1 growth – restores growth of sdo1-depleted yeast | S. cerevisiae sdo1-depleted JHY4D growth rescue, OD600 30 h; active compounds read high; pdr5 snq2 efflux-pump mutant strain | z-score at 10 µM | AID 817 | hit rate 0.21% among 140,000;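 active = z-score above 3 at both the 24 hr and the 30 hr optical density reads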;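 also: z-score against mean and SD of all compound wells on the same plate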
Yeast life ext – yeast lifespan extension; S. cerevisiae growth with nicotinamide, OD615; deaD strain in restrictive glucose medium; inhibition of the nicotinamide effect, % at 10 µM; hit rate 0.68% among 130,000; AID 775;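 active = inhibition above a set limit, placed 3 SD over the median of all compounds, cut at about 26% in these data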;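 also: 0% = nicotinamide-treated wells and 100% = cells grown without nicotinamide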
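System: Modified budding yeast, DeaD strain | Buffer or medium: Restrictive glucose medium | Also added: 1.5 mM nicotinamide | Doses: 10 µM single point, 0.25% DMSO | Schedule: 48 h compound exposure at 30 °C, humidified | Detection: Absorbance at 615 nm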
RAM efflux-def – restores 5-FOA growth of efflux-deficient yeast | AID 1305 | shares compounds with RAM inhibit | S. cerevisiae efflux-deficient reporter strain, 5-FOA growth OD615, 2 days | max inhibition, % | 1,200 tested, under 10 active; call rule not given here;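 also: plate controls were vehicle for no effect and reference inhibitor for full effect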
* marks the source's active call; other numbers are inactive results; / = no result shown. The list is not random: actives were taken first. Their share in the collection is about 2.7%.

SMILES | BB579 growth dn | RAM inhibit | sdo1 growth | Yeast life ext | RAM efflux-def
Cc1cc(=O)n2nc(N3CCC(C(=O)NCCc4ccccc4)CC3)sc2n1 | -7 | 1 | 2 | -28 | /
CCN(CC)S(=O)(=O)c1ccc(OC)c(NC(=S)Nc2cc(C)ccc2C)c1 | -4 | 2 | -0.35 | -4 | /
CC(C)C1Nc2ccc(C(=O)O)cc2C2C=CCC21 (stereo not drawn) | / | 3 | / | / | /
C=CCNC(=O)COc1ccc(Oc2ccccc2)cc1 | / | -2 | / | / | /
CCOC(=O)C(C)Sc1nc2c(c(-c3cccs3)c1C#N)CCC2 (stereo not drawn) | -28 | 12* | -0.2 | 4 | 4
CCCN(N=Nc1cccc([N+](=O)[O-])c1)c1cccc([N+](=O)[O-])c1 | -43 | 12* | -0.64 | -10 | 3
CCOc1ccc(-n2c(C)nc(O)c2N=Nc2ccccc2)cc1 | / | 14* | / | / | 4
Cc1[nH]c2ccccc2c1SCC(=O)N1CCOCC1 | 14 | 1 | 1.2 | -10 | /
Cc1ccc(-c2nc3ncccc3o2)cc1NC(=O)Cc1ccc(Cl)cc1 | -30 | 1 | -1.3 | / | /
Cc1cc(NC(=O)CCSc2ccccc2)ccc1Br | -7 | 14* | -1.4 | -8 | 2
CN(Cc1ccccc1)S(=O)(=O)c1ccc(OCC(=O)Nc2cccc([N+](=O)[O-])c2)cc1 | -12 | 3 | -0.83 | -1 | /
C=CCn1c(=O)c(C(=O)OCC)c(O)c2ccccc21 | / | -3 | / | / | /
CC(C)(C)OC(=O)COc1cc(O)c2c(=O)cc(-c3ccccc3)oc2c1 | -5 | 12* | 0.11 | 2 | 2
O=C(COc1ccc(Cl)cc1Cl)Nc1ccccc1NS(=O)(=O)c1cccs1 | / | 3 | / | / | /
CC(=O)n1nc(-c2ccco2)nc1SCc1ccccc1 | 22 | 0 | 0.63 | -12 | /
Cc1ccc(C(=O)c2ccccc2C(=O)OCC(=O)NCCc2ccc(Cl)cc2Cl)cc1 | -73 | 15* | -0.51 | 10 | 3
O=C(COC(=O)c1ccc(-c2ccccc2)cc1)Nc1ccccc1-c1ccccc1 | -30 | 12* | -0.04 | 5 | 3
Cc1ccc(C(=O)C(OC(=O)COc2ccccc2C)c2ccccc2)cc1 (stereo not drawn) | -16 | 14* | 0.43 | -20 | 4
COc1ccc(NS(=O)(=O)c2ccc(OCC(=O)N3CCOCC3)cc2)cc1 | -38 | 0 | -0.23 | 1 | /
O=C(/C=C/c1ccc2c(c1)OCO2)N1CCOCC1 | -52 | 2 | 0.96 | -7 | /
Cc1cc(NC(c2cccnc2)c2ccc3cccnc3c2O)no1 (stereo not drawn) | -24 | 0 | -0.43 | 1 | /
Cc1ccc(-c2cccc(C(=O)NCCc3ccccc3)n2)c2ccccc12 | -39 | 14* | -0.78 | 0 | 6
CCNC(=S)Nc1ccc2ncoc2c1 | / | 2 | / | / | /
CCCCCCNC(=O)C(C#N)c1nc2ccccc2nc1N1CCCC1 (stereo not drawn) | -4 | 5 | 1 | -4 | /
CCCCN(CCCC)S(=O)(=O)c1ccc(NC(=O)c2cccs2)cc1 | -40 | 16* | 0.25 | 6 | 3
SMILES | BB579 growth dn | RAM inhibit | sdo1 growth | Yeast life ext | RAM efflux-def
O=C(/C=C/c1ccc(N2CCCCC2)c([N+](=O)[O-])c1)c1ccc(S(=O)(=O)N2CCCC2)cc1 | -44 | 12* | -0.14 | 3 | 6
CCCc1nc(SCC(=O)N2CCN(c3ccccc3)CC2)c2c(=O)n(C)c(=O)n(C)c2n1 | -79 | 3 | -0.74 | -2 | /
CCOC(=O)C(C)c1nc2ccccc2[nH]c1=O (stereo not drawn) | -58 | -2 | 0.44 | -14 | /
Cc1ccccc1Cn1c(-c2cncs2)nc2ccccc21 | -71 | 0 | -0.75 | -8 | /
O=C(COC(=O)c1ccccc1Cc1ccccc1)Nc1ccc(SC(F)F)cc1 | -31 | 14* | -0.5 | 2 | 4
Cc1ccc(C(=O)NC2(C(F)(F)F)N=C3SCCN3C2=O)cc1 (stereo not drawn) | -18 | 2 | 0.1 | -6 | /
Cc1ccc(SCC(=O)Nc2ccc(F)cc2[N+](=O)[O-])cc1C | -46 | 15* | -0.99 | 1 | 1
O=C(CN(Cc1cccs1)S(=O)(=O)c1ccc(S(=O)(=O)NC2CCCCC2)cc1)Nc1ccccc1 | -37 | 14* | 0.12 | 3 | 1
CC(C)N1CC23C=CC(O2)C(C(=O)OCc2ccccc2)C3C1=O (stereo not drawn) | -17 | -2 | -0.38 | -3 | /
C/C(=N\NC(=S)NCc1ccccc1)c1ccc(C(C)(C)C)cc1 | 26 | 11* | -1.2 | 0 | 5
O=C(COC(=O)c1cc(Cl)ccc1[N+](=O)[O-])NCc1ccc(Cl)cc1Cl | -66 | 13* | -0.83 | 1 | 1
Cc1[nH]c2ccccc2c1/C=N/Nc1ccc([N+](=O)[O-])cc1S(=O)(=O)Nc1ccc(Cl)cc1 | -47 | 14* | 0.55 | -2 | 4
O=C(Nc1cccnc1Cl)c1ccc2c(Cl)c3c(nc2c1)CCC3 | / | 12* | / | / | 4
CCOC(=O)c1c(NC(=O)CSc2nncn2C)sc(C)c1C | -7 | 3 | 0.82 | 3 | /
CNCC(C)COc1ccccc1OCc1ccccc1 (stereo not drawn) | -17 | 20* | 0.57 | 1 | 2
Cc1ccc(-c2cccc(OC(=O)c3ccccc3F)c2)cc1 | -29 | 15* | 0.38 | 0 | 3
O=C(CCS(=O)(=O)c1ccc(Br)s1)NCc1ccccc1 | 22 | 1 | 0.47 | -1 | /
COc1ccc(CSCC(=O)Nc2ccc(S(=O)(=O)N3CCCCCC3)cc2)cc1 | -56 | 14* | -0.55 | 6 | 1
O=C(CSc1nc2ccccc2c(=O)n1-c1ccc(F)cc1)Nc1ccc(N2CCOCC2)cc1 | -38 | 3 | -0.49 | 3 | /
COc1cccc(C(=O)/C=C/c2ccc(N3CCCCC3)c([N+](=O)[O-])c2)c1 | -48 | 19* | -1.1 | 22 | 5
O=C(c1ccccc1)N1CCCC(C(=O)N2CCCCCC2)C1 (stereo not drawn) | -41 | 2 | -0.08 | 2 | /
CCC(C(=O)Nc1ccsc1C(=O)OC)c1ccccc1 (stereo not drawn) | / | 17* | / | / | 3
CC(=O)CCn1cnc([N+](=O)[O-])n1 | / | 0 | / | / | /
COC(=O)Cc1ccc(N(Cc2ccccc2F)S(=O)(=O)c2ccc(Cl)cc2)cc1 | -76 | 15* | -0.88 | 14 | 1
O=C(COc1ccccc1Cl)Nc1cc(Cl)ccc1Oc1ccccc1 | -20 | 14* | -0.56 | -14 | 4
O=C(CSCc1ccc(Cl)cc1)Nc1ccc(S(=O)(=O)N2CCCCCC2)cc1 | 20 | 0 | -0.41 | -2 | /
O=C(CN(Cc1ccccc1F)S(=O)(=O)c1ccc(Cl)cc1)NCCC1=CCCCC1 | -47 | 12* | -1 | -16 | 1
FC(F)(F)c1cccc(NC(=S)NC(c2ccccc2)c2ccccc2)c1 | -42 | 16* | -0.42 | 12 | 4
O=C(CSc1ccc(Cl)cc1)N1CCN(c2ccc(Cl)cc2[N+](=O)[O-])CC1 | -49 | 13* | -2.1 | 24 | 4
CCOc1cccc(-c2nn(-c3ccccc3)cc2/C=C(/C#N)C(=O)NCCCn2ccnc2)c1 | -60 | 6 | 0.16 | -4 | /
